≈ marks a conversion by molar mass, not a printed value.
What was measured:
[1] = test system: Mycobacterium tuberculosis; test: Antimicrobial activity against Mycobacterium tuberculosis H37Rv after 7 days by MABA; assay type: functional; settings: 168 h
Procedure, shortened: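 Strain H37Rv or clinical isolates grown to late log phase in 7H9-ADC-TG, washed, resuspended in PBS, filtered (8 µm) and frozen. On day 7 Tween 80 and alamar blue added, read 16–24 h later (ex 530/em 590). MIC = lowest concentration giving ≥90% fluorescence reduction versus bacterium-only controls.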

[2] = test system: Vero; test: Cytotoxicity against African green monkey Vero cells assessed as reduction in cell viability after 48 hrs by MTT assay; assay type: cell-based; settings: Chlorocebus sabaeus
Procedure, shortened: (§1)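 Vero or HepG2 cells in RPMI1640 with 10% FBS at 37 °C, 5% CO2, seeded at 4×10^5 cells/mL. Threefold dilutions at 64–0.26 µg/mL final for 48 h. Cells then washed with HBSS, MTT added for 4 h, absorbance read at 492 nm. IC50 taken relative to untreated control.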

[3] = Metabolic stability in human liver microsomes assessed as parent compound remaining at 1 uM measured after 30 mins in presence of NADPH by LC-MS/MS analysis; assay type: ADME, Microsome; settings: read-out: Stability
Procedure, shortened: (§2)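 Male CD-1 mouse or pooled human liver microsomes (1 mg/mL protein), compound at 1 µM, 37 °C. Reaction started with 1 mM NADPH and quenched with cold ACN/MeOH containing internal standard. Parent remaining measured by LC-MS/MS; the 30-min value is normalised to time zero.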

[4] = Metabolic stability in CD-1 mouse liver microsomes assessed as parent compound remaining at 1 uM measured after 30 mins in presence of NADPH by LC-MS/MS analysis; assay type: ADME, Microsome; settings: read-out: Stability; procedure, shortened: as §2
[5] = Inhibition of Mycobacterium tuberculosis DprE1 expressed in Escherichia coli BL21(DE3) by fluorescence based assay
Procedure, shortened: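 Buffer: 50 mM Hepes pH 7.5, 100 mM NaCl, 1.5% DMSO, 100 µM Tween-20, 2 µM FAD, 50 µM resazurin. DprE1 (1 µM) with 1 mM FPR at 30 °C across inhibitor concentrations. Resorufin formation followed by fluorescence (ex 530/em 595 nm).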

[6] = test system: HepG2; test: Cytotoxicity against human HepG2 cells assessed as reduction in cell viability after 48 hrs by MTT assay; assay type: cell-based; settings: HepG2, 48 h; procedure, shortened: as §1
[7] = Selectivity index, ratio of IC50 for human HepG2 cells to MIC=>90 for Mycobacterium tuberculosis H37Rv; assay type: toxicity; settings: read-out: Selectivity Index
[8] = test system: Mycobacterium tuberculosis; test: Antimicrobial activity against Mycobacterium tuberculosis H37Rv infected in BALB/C mouse assessed as bacterial burden in mouse lung at 25 mg/kg, po administered via gavage treated 5 times per week for 3 weeks starting from day 10 post infection (reference value: 7.102 +/- 0.152 log10CFU); assay type: functional
[9] = Half life in CD-1 mouse hepatocytes assessed per million cells at 1 uM incubated up to 120 mins by LC-MS/MS analysis; assay type: ADME, cell-based, Hepatocyte
Procedure, shortened: (§3)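 Pooled male CD-1 mouse or pooled human hepatocytes at 1 million cells/mL final, compound at 1 µM. Incubated at 37 °C in a CO2 incubator with shaking (~100 rpm). Samples taken at 0, 15, 30, 60, 90 and 120 min and quenched with cold ACN/MeOH containing internal standard. Parent compound remaining measured by LC-MS/MS.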

[10] = Half life in human hepatocytes assessed per million cells at 1 uM incubated up to 120 mins by LC-MS/MS analysis; assay type: ADME, cell-based, Hepatocyte; procedure, shortened: as §3
[11] = Intrinsic clearance in CD-1 mouse hepatocytes assessed per million cells at 1 uM incubated up to 120 mins by LC-MS/MS analysis; assay type: ADME, cell-based, Hepatocyte; settings: read-out: CLH; procedure, shortened: as §3
[12] = Intrinsic clearance in human hepatocytes assessed per million cells at 1 uM incubated up to 120 mins by LC-MS/MS analysis; assay type: ADME, cell-based, Hepatocyte; settings: read-out: CLH; procedure, shortened: as §3

Structure (SMILES) | MIC90 [1] [µg/mL] | IC50 [2] [µg/mL] | also measured
CC1COC2(CCN(c3cc(=O)c4cc(C(F)(F)F)cc([N+](=O)[O-])c4s3)CC2)O1 (configuration not stated) | 0.03 (≈ 0.0697 µM) | > 64 | remaining at 0.5 h, 1 µM [3]: 82.8%; remaining at 0.5 h, 1 µM [4]: 47.4%; IC50 [5]: 0.63 µM
O=c1cc(NCc2cccc(F)c2)sc2c([N+](=O)[O-])cc(C(F)(F)F)cc12 | 0.118 (≈ 0.296 µM) | > 64 | –
O=c1nc(NC2CCCCC2)oc2c([N+](=O)[O-])cc(C(F)(F)F)cc12 | 0.118 (≈ 0.33 µM) | 5.39 (≈ 15.1 µM) | –
O=c1nc(NCc2cccc(F)c2)oc2c([N+](=O)[O-])cc(C(F)(F)F)cc12 | > 32 | > 64 | –
COc1ccc(CNc2cc(=O)c3cc(C(F)(F)F)cc([N+](=O)[O-])c3s2)cc1OC | 0.902 (≈ 2.05 µM) | > 64 | –
CC1COC2(CCN(c3cc(=O)c4cc(C(F)(F)F)cc([N+](=O)[O-])c4o3)CC2)O1 (configuration not stated) | < 0.016 | 18.9 (≈ 45.5 µM) | –
O=c1cc(NCc2ccc(F)cc2)sc2c([N+](=O)[O-])cc(C(F)(F)F)cc12 | 0.206 (≈ 0.517 µM) | > 64 | –
O=c1nc(NCc2ccc3c(c2)OCCO3)oc2c([N+](=O)[O-])cc(C(F)(F)F)cc12 | 0.03 (≈ 0.0709 µM) | 25.3 (≈ 59.7 µM) | –
O=c1cc(N2CCN(Cc3ccccc3)CC2)sc2c([N+](=O)[O-])cc(C(F)(F)F)cc12 | 0.03 (≈ 0.0667 µM) | > 64 | remaining at 0.5 h, 1 µM [3]: 87.6%; remaining at 0.5 h, 1 µM [4]: 60.5%; IC50 [6]: > 64 µg/mL; selectivity ratio [7]: > 2130; IC50 [5]: 1.33 µM
O=c1nc(Nc2ccccc2)oc2c([N+](=O)[O-])cc(C(F)(F)F)cc12 | 30.6 (≈ 87.3 µM) | 37.9 (≈ 108 µM) | –
O=c1cc(N2CCN(c3nccs3)CC2)sc2c([N+](=O)[O-])cc(C(F)(F)F)cc12 | 0.054 (≈ 0.122 µM) | > 64 | –
O=c1cc(N2CCN(CC3CCCCC3)CC2)oc2c([N+](=O)[O-])cc(C(F)(F)F)cc12 | 0.116 (≈ 0.264 µM) | 10.6 (≈ 24.1 µM) | –
CC1CN(c2cc(=O)c3cc(C(F)(F)F)cc([N+](=O)[O-])c3s2)CCN1Cc1ccccc1 (configuration not stated) | < 0.016 | > 64 | remaining at 0.5 h, 1 µM [3]: 76.7%; remaining at 0.5 h, 1 µM [4]: 54.5%
CC1COC2(CCN(c3nc(=O)c4cc(C(F)(F)F)cc([N+](=O)[O-])c4o3)CC2)O1 (configuration not stated) | < 0.016 | 9.21 (≈ 22.2 µM) | –
O=c1cc(NC2CCCCC2)sc2c([N+](=O)[O-])cc(C(F)(F)F)cc12 | 1.53 (≈ 4.1 µM) | > 64 | –
CN(Cc1ccc2c(c1)OCCO2)c1cc(=O)c2cc(C(F)(F)F)cc([N+](=O)[O-])c2s1 | < 0.016 | > 64 | remaining at 0.5 h, 1 µM [3]: 44.9%; remaining at 0.5 h, 1 µM [4]: 6.46%
O=c1cc(Nc2ccccc2)sc2c([N+](=O)[O-])cc(C(F)(F)F)cc12 | > 32 | > 64 | –
CC1CN(c2nc(=O)c3cc(C(F)(F)F)cc([N+](=O)[O-])c3o2)CCN1CC1CCCCC1 (configuration not stated) | < 0.016 | 10.9 (≈ 23.9 µM) | –
O=c1nc(NCC2CCCCC2)oc2c([N+](=O)[O-])cc(C(F)(F)F)cc12 | 0.05 (≈ 0.135 µM) | 29.7 (≈ 80.1 µM) | –
CN(Cc1ccc2c(c1)OCCO2)c1cc(=O)c2cc(C(F)(F)F)cc([N+](=O)[O-])c2o1 | < 0.016 | 29.4 (≈ 67.4 µM) | –
O=c1cc(NCC2CCCCC2)sc2c([N+](=O)[O-])cc(C(F)(F)F)cc12 | 0.402 (≈ 1.04 µM) | > 64 | –
O=c1nc(N2CCN(Cc3ccccc3)CC2)oc2c([N+](=O)[O-])cc(C(F)(F)F)cc12 | 3.93 (≈ 9.05 µM) | 33.5 (≈ 77.1 µM) | –

Structure (SMILES) | MIC90 [1] [µg/mL] | IC50 [2] [µg/mL] | also measured
O=c1nc(N2CCN(c3nccs3)CC2)oc2c([N+](=O)[O-])cc(C(F)(F)F)cc12 | 4 (≈ 9.36 µM) | – | –
COc1ccc(CN(C)c2cc(=O)c3cc(C(F)(F)F)cc([N+](=O)[O-])c3s2)cc1OC | < 0.016 | > 64 | –
COc1ccc(CNc2nc(=O)c3cc(C(F)(F)F)cc([N+](=O)[O-])c3o2)cc1OC | 0.226 (≈ 0.531 µM) | 29.2 (≈ 68.7 µM) | –
CN(Cc1ccccc1)c1nc(=O)c2cc(C(F)(F)F)cc([N+](=O)[O-])c2o1 | 0.031 (≈ 0.0817 µM) | 3.84 (≈ 10.1 µM) | –
O=c1cc(NCc2ccccc2)sc2c([N+](=O)[O-])cc(C(F)(F)F)cc12 | > 32 | > 64 | –
COc1ccc(CN(C)c2nc(=O)c3cc(C(F)(F)F)cc([N+](=O)[O-])c3o2)cc1OC | 0.057 (≈ 0.13 µM) | 9.46 (≈ 21.5 µM) | –
O=c1nc(N2CCN(CC3CCCCC3)CC2)oc2c([N+](=O)[O-])cc(C(F)(F)F)cc12 | 0.159 (≈ 0.361 µM) | 52.1 (≈ 118 µM) | –
CC1CN(c2cc(=O)c3cc(C(F)(F)F)cc([N+](=O)[O-])c3s2)CCN1CC1CCCCC1 (configuration not stated) | < 0.016 | > 64 | remaining at 0.5 h, 1 µM [3]: 62.7%; remaining at 0.5 h, 1 µM [4]: 59.9%
O=C1CN(c2cc(=O)c3cc(C(F)(F)F)cc([N+](=O)[O-])c3s2)CCN1CC1CCCCC1 | < 0.016 | > 64 | remaining at 0.5 h, 1 µM [3]: 86.6%; remaining at 0.5 h, 1 µM [4]: 7.38%
O=C1CN(c2nc(=O)c3cc(C(F)(F)F)cc([N+](=O)[O-])c3o2)CCN1CC1CCCCC1 | 6.28 (≈ 13.8 µM) | 25.4 (≈ 55.9 µM) | –
O=c1nc(NCc2ccc(F)cc2)oc2c([N+](=O)[O-])cc(C(F)(F)F)cc12 | 7.22 (≈ 18.8 µM) | > 64 | –
O=c1nc(NCc2ccccc2)oc2c([N+](=O)[O-])cc(C(F)(F)F)cc12 | 30.5 (≈ 83.6 µM) | 25.4 (≈ 69.4 µM) | –
O=C1CN(c2cc(=O)c3cc(C(F)(F)F)cc([N+](=O)[O-])c3o2)CCN1CC1CCCCC1 | 0.091 (≈ 0.201 µM) | 9.73 (≈ 21.5 µM) | –
CN(Cc1ccccc1)c1cc(=O)c2cc(C(F)(F)F)cc([N+](=O)[O-])c2s1 | < 0.016 | > 64 | remaining at 0.5 h, 1 µM [3]: 11.6%; remaining at 0.5 h, 1 µM [4]: 13%
CN(Cc1ccc2c(c1)OCCO2)c1nc(=O)c2cc(C(F)(F)F)cc([N+](=O)[O-])c2o1 | < 0.016 | 9.27 (≈ 21.2 µM) | –
CC1CN(c2nc(=O)c3cc(C(F)(F)F)cc([N+](=O)[O-])c3o2)CCN1Cc1ccccc1 (configuration not stated) | < 0.016 | 15.6 (≈ 34.8 µM) | –
O=c1cc(NCc2ccc3c(c2)OCCO3)sc2c([N+](=O)[O-])cc(C(F)(F)F)cc12 | 0.03 (≈ 0.0684 µM) | > 64 | –
C[C@H]1COC2(CCN(c3nc(=O)c4cc(C(F)(F)F)cc([N+](=O)[O-])c4s3)CC2)O1 [BTZ-043] | < 0.016 | > 64 | IC50 [5]: 1.03 µM
NNC(=O)c1ccncc1 [ISONIAZID] | 0.035 (≈ 0.255 µM) | – | Activity [8]: 1.929 log10CFU
O=c1nc(N2CCN(CC3CCCCC3)CC2)sc2c([N+](=O)[O-])cc(C(F)(F)F)cc12 [MACOZINONE] | < 0.016 | > 64 | remaining at 0.5 h, 1 µM [3]: 58.7%; remaining at 0.5 h, 1 µM [4]: 63.9%; IC50 [6]: 19 µg/mL (≈ 41.6 µM); selectivity ratio [7]: > 1190; IC50 [5]: 0.2 µM; half-life at 1 µM [9]: 2.75 h; half-life at 1 µM [10]: 0.797 h; hepatocyte CLint at 1 µM [11]: 4.2 µL/min/1e6 cells; hepatocyte CLint at 1 µM [12]: 14.5 µL/min/1e6 cells
CO[C@H]1/C=C/O[C@@]2(C)Oc3c(C)c(O)c4c(O)c(c(/C=N/N5CCN(C)CC5)c(O)c4c3C2=O)NC(=O)/C(C)=C\C=C\[C@H](C)[C@H](O)[C@@H](C)[C@@H](O)[C@@H](C)[C@H](OC(C)=O)[C@@H]1C [RIFAMPIN] | 0.096 (≈ 0.117 µM) | – | –
